The source made the active and inactive calls. The rule behind the calls is not given here.
Assays:
[1] = test system: Geobacillus stearothermophilus; assay: Bactericidal activity against sBacillus stearothermophilus NCA 1518 at 200 ug/ml by liquid culture assay; assay type: functional, organism-based
Summary of the method: (§1)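 Wells hold brain heart infusion (200 µl) plus 50 µl inoculum at 10³–10⁵ cfu/ml, with dicranin added as the sodium salt in water (10–200 μg/ml tested). Cultures are incubated at the strain's optimal growth temperature. Duplicate 100 µl samples are taken at 0, 2, 4, 6, 8 and 24 h, diluted in tryptone salt to 10–500 bacteria/plate, plated on plate count agar, and colonies counted after 24 h.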

Staphylococcus aureus [2] = assay: Antibacterial activity against Staphylococcus aureus T-AQ 49/YF29 at 125 ug/disk after 24 hrs by disk diffusion assay; assay type: functional; details: read-out: Diameter of inhibition zone
Summary of the method: (§2)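 Sterile 6 mm filter-paper disc bearing sample set in the centre of a Petri dish of 15 ml plate count agar. Overlaid with 3 ml soft nutrient agar (nutrient broth + 0.7% agar) seeded with 1% of a 16–18 h culture of the test strain. Read-out is the diameter of the growth-free zone around the disc.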

[3] = test system: Geobacillus stearothermophilus; assay: Bacteriostatic activity against Bacillus stearothermophilus NCA 1518 at 50 to 150 ug/ml after 4 hrs by liquid culture assay; assay type: functional, organism-based; summary of the method: as §1
Pseudomonas aeruginosa = assay: Antibacterial activity against Pseudomonas aeruginosa ATCC 10145 at 1 mg/disk after 24 hrs by disk diffusion assay; assay type: functional, organism-based; summary of the method: as §2
Bacillus cereus [4] = assay: Bactericidal activity against Bacillus cereus NCIB 3329 at 100 ug/ml upto 4 hrs by liquid culture assay; assay type: functional, organism-based; summary of the method: as §1
Salmonella typhimurium = assay: Antibacterial activity against Salmonella Typhimurium NCIB 10248 at 1 mg/disk after 24 hrs by disk diffusion assay; assay type: functional, organism-based; details: Salmonella enterica subsp. enterica serovar Typhimurium; summary of the method: as §2
Enterococcus faecalis [5] = assay: Antibacterial activity against Streptococcus faecalis NCIB 775 at 25 ug/disk after 24 hrs by disk diffusion assay; assay type: functional; details: read-out: Diameter of inhibition zone
Summary of the method: (§3)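 Test material loaded onto 6 mm sterile filter-paper discs. Each disc sits at the centre of a plate of 15 ml plate count agar overlaid with 3 ml soft nutrient agar (nutrient broth + 0.7% agar) carrying 1% of a 16–18 h culture. Activity is read as the diameter of the no-growth zone around the disc.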

Bacillus cereus [6] = assay: Antibacterial activity against Bacillus cereus NCIB 3329 at 75 ug/disk after 24 hrs by disk diffusion assay; assay type: functional; details: read-out: Diameter of inhibition zone; summary of the method: as §2
Escherichia coli = assay: Antibacterial activity against Escherichia coli B74-1 at 1 mg/disk after 24 hrs by disk diffusion assay; assay type: functional, organism-based; summary of the method: as §2
Enterococcus faecalis [7] = assay: Antibacterial activity against Streptococcus faecalis NCIB 775 at 75 ug/disk after 24 hrs by disk diffusion assay; assay type: functional; details: read-out: Diameter of inhibition zone; summary of the method: as §3
[8] = test system: Geobacillus stearothermophilus; assay: Antibacterial activity against Bacillus stearothermophilus NCA 1518 after 24 hrs by disk diffusion assay; assay type: functional, organism-based; summary of the method: as §2
[9] = test system: Geobacillus stearothermophilus; assay: Antibacterial activity against Bacillus stearothermophilus NCA 1518 at 75 ug/disk after 24 hrs by disk diffusion assay; assay type: functional; details: read-out: Diameter of inhibition zone; summary of the method: as §2
Staphylococcus aureus [10] = assay: Antibacterial activity against Staphylococcus aureus T-AQ 49/YF29 at 500 ug/disk after 24 hrs by disk diffusion assay; assay type: functional; details: read-out: Diameter of inhibition zone; summary of the method: as §2
Bacillus cereus [11] = assay: Antibacterial activity against Bacillus cereus NCIB 3329 at 25 ug/disk after 24 hrs by disk diffusion assay; assay type: functional; details: read-out: Diameter of inhibition zone; summary of the method: as §2
[12] = test system: Geobacillus stearothermophilus; assay: Antibacterial activity against Bacillus stearothermophilus NCA 1518 at 25 ug/disk after 24 hrs by disk diffusion assay; assay type: functional; details: read-out: Diameter of inhibition zone; summary of the method: as §2
Staphylococcus aureus [13] = assay: Antibacterial activity against Staphylococcus aureus T-AQ 49/YF29 at 10 ug/disk after 24 hrs by disk diffusion assay; assay type: functional; details: read-out: Diameter of inhibition zone; summary of the method: as §2
[14] = test system: Geobacillus stearothermophilus; assay: Antibacterial activity against Bacillus stearothermophilus NCA 1518 at 100 ug/disk after 24 hrs by disk diffusion assay; assay type: functional; details: read-out: Diameter of inhibition zone; summary of the method: as §2
Staphylococcus aureus [15] = assay: Antibacterial activity against Staphylococcus aureus T-AQ 49/YF29 at 75 ug/disk after 24 hrs by disk diffusion assay; assay type: functional; details: read-out: Diameter of inhibition zone; summary of the method: as §2
Bacillus subtilis [16] = assay: Antibacterial activity against Bacillus subtilis NCIB 3610 at 10 ug/disk after 24 hrs by disk diffusion assay; assay type: functional; details: read-out: Diameter of inhibition zone; summary of the method: as §2
[17] = test system: Geobacillus stearothermophilus; assay: Antibacterial activity against Bacillus stearothermophilus NCA 1518 at 500 ug/disk after 24 hrs by disk diffusion assay; assay type: functional; details: read-out: Diameter of inhibition zone; summary of the method: as §2
[18] = test system: Geobacillus stearothermophilus; assay: Antibacterial activity against Bacillus stearothermophilus NCA 1518 at 250 ug/disk after 24 hrs by disk diffusion assay; assay type: functional; details: read-out: Diameter of inhibition zone; summary of the method: as §2
Pseudomonas putida = assay: Antibacterial activity against Pseudomonas putida T-AQ 18/YF18 at 1 mg/disk after 24 hrs by disk diffusion assay; assay type: functional, organism-based; summary of the method: as §2
Enterococcus faecalis [19] = assay: Antibacterial activity against Streptococcus faecalis NCIB 775 at 50 ug/disk after 24 hrs by disk diffusion assay; assay type: functional; details: read-out: Diameter of inhibition zone; summary of the method: as §3
Enterococcus faecalis [20] = assay: Antibacterial activity against Streptococcus faecalis NCIB 775 at 10 ug/disk after 24 hrs by disk diffusion assay; assay type: functional; details: read-out: Diameter of inhibition zone; summary of the method: as §2
[21] = test system: Geobacillus stearothermophilus; assay: Antibacterial activity against Bacillus stearothermophilus NCA 1518 at 125 ug/disk after 24 hrs by disk diffusion assay; assay type: functional; details: read-out: Diameter of inhibition zone; summary of the method: as §2
Bacillus subtilis [22] = assay: Antibacterial activity against Bacillus subtilis NCIB 3610 at 75 ug/disk after 24 hrs by disk diffusion assay; assay type: functional; details: read-out: Diameter of inhibition zone; summary of the method: as §2
[23] = test system: Geobacillus stearothermophilus; assay: Antibacterial activity against Bacillus stearothermophilus NCA 1518 at 10 ug/disk after 24 hrs by disk diffusion assay; assay type: functional; details: read-out: Diameter of inhibition zone; summary of the method: as §2

CC/C=C\C/C=C\C/C=C\CC#CCCCCC(=O)O [DICRANIN]
Activity [1]: Active | zone of inhibition at 125 µg/disc (Staphylococcus aureus [2]): 17 mm | Activity [3]: Active | Activity (Pseudomonas aeruginosa): inactive | Activity (Bacillus cereus [4]): Active | Activity (Salmonella typhimurium): inactive | zone of inhibition at 25 µg/disc (Enterococcus faecalis [5]): 10 mm | zone of inhibition at 75 µg/disc (Bacillus cereus [6]): 11 mm | Activity (Escherichia coli): inactive | zone of inhibition at 75 µg/disc (Enterococcus faecalis [7]): 13 mm | Activity [8]: Active | zone of inhibition at 75 µg/disc [9]: 14 mm | zone of inhibition at 500 µg/disc (Staphylococcus aureus [10]): 22 mm | zone of inhibition at 25 µg/disc (Bacillus cereus [11]): 9 mm | zone of inhibition at 25 µg/disc [12]: 9 mm | zone of inhibition at 10 µg/disc (Staphylococcus aureus [13]): 0 mm | zone of inhibition at 100 µg/disc [14]: 16 mm | zone of inhibition at 75 µg/disc (Staphylococcus aureus [15]): 12 mm | zone of inhibition at 10 µg/disc (Bacillus subtilis [16]): 0 mm | zone of inhibition at 500 µg/disc [17]: 32 mm | zone of inhibition at 250 µg/disc [18]: 26 mm | Activity (Pseudomonas putida): inactive | zone of inhibition at 50 µg/disc (Enterococcus faecalis [19]): 12 mm | zone of inhibition at 10 µg/disc (Enterococcus faecalis [20]): 6 mm | zone of inhibition at 125 µg/disc [21]: 17 mm | zone of inhibition at 75 µg/disc (Bacillus subtilis [22]): 13 mm | zone of inhibition at 10 µg/disc [23]: 0 mm
